From ChEMBL document CHEMBL1154791, “Constituents of Polyalthia longifolia var. pendula” (J Nat Prod, 2009)

Assays:
[1] = system: A549; assay: Cytotoxicity against human A549 cells after 72 hrs by MTT assay; format: functional, cell-based
Outline: (§1)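 Cells grown in RPMI1640 with 10% FBS, penicillin and streptomycin; log-phase cells seeded per well (MCF-7 1.0 × 10^4; A549 4.5 × 10^3). After 24 h, exposed to various concentrations for 72 h.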

[2] = system: MCF7; assay: Cytotoxicity against human MCF7 cells after 72 hrs by MTT assay; format: functional, cell-based; outline: as §1

| Compound | IC50 ([1]; Homo sapiens, A549, 72 h, read-out: IC50) | IC50 ([2]; Homo sapiens, MCF7, 72 h, read-out: IC50) | IC50 ([1]; a549) | IC50 ([2]; mcf7) |
| --- | --- | --- | --- | --- |
| CC1=CCC[C@@H]2[C@@](C)(CC/C(C=O)=C\C(=O)O)[C@H](C)CC[C@@]12C | 3.1 µM | 3.7 µM |  |  |
| CC1=CC(=O)C[C@@H]2[C@@](C)(CC/C(C)=C\C(=O)O)[C@H](C)CC[C@@]12C |  |  | Not Active | Not Active |
| CC1=CCC[C@@H]2[C@@](C)(CC/C(=C\C(=O)O)CO)[C@H](C)C[C@H](O)[C@@]12C |  |  | Not Active | Not Active |
| C=C1CCC[C@@H]2[C@@](C)(CC/C(=C\C(=O)O)CO)[C@H](C)C[C@H](O)[C@@]12C |  |  | Not Active | Not Active |
| COc1cc2c(cc1OC)[C@@H]1Cc3ccc(O)c(O)c3C(=O)N1CC2 |  |  | Not Active | Not Active |
| COc1cc2c(cc1OC)[C@@H]1Cc3cc(O)cc(OC)c3C(=O)N1CC2 |  |  | Not Active | Not Active |
| C[C@@H]1CC[C@]2(C)[C@H](CCC[C@]23CO3)[C@@]1(C)CC/C(=C\C(=O)O)CO |  |  | Not Active | Not Active |
| COc1cc2c(cc1OC)[C@@H]1Cc3ccc(O)c(OC)c3C(=O)N1CC2 |  |  | Not Active | Not Active |
| COc1cc2c(cc1O)[C@@H]1Cc3cc(O)c(OC)cc3C(=O)N1CC2 |  |  | Not Active | Not Active |
| COc1cc2c(cc1OC)[C@@H]1Cc3cc(O)c(OC)c(OC)c3C(=O)N1CC2 |  |  | Not Active | Not Active |
| COc1cc2c(cc1O)[C@@H]1Cc3cc(OC)c(O)c(OC)c3C(=O)N1CC2 |  |  | Not Active | Not Active |
| CCCCC/C=C\C/C=C\CCCCCCCC(=O)OCC(O)CO (stereo not given) |  |  | Not Active | Not Active |
| COc1cc2c(cc1OC)[C@@H]1Cc3ccc(OC)c(OC)c3C(=O)N1CC2 |  |  | Not Active | Not Active |
| COc1c(O)cc2c(c1OC)-c1nccc(C)c1C2=O [DARIENINE] |  |  | Not Active | Not Active |
| COc1cc(/C=C/C(=O)NCCc2ccc(O)c(O)c2)ccc1O [N-TRANS-FERULOYLDOPAMINE] |  |  | Not Active | Not Active |
